Source: PubChem BioAssay
APJ agonist: agonists of human APJ apelin receptor; P35414; CHO-K1 APJ PathHunter beta-arrestin, luminescence; 0% DMSO wells, 100% apelin; activation, % at 20 µM; 330,000 tested, 0.11% active;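 active = activation more than six SD over the plate average, tested at 20 µM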;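 note: 0% = DMSO alone and 100% = apelin-13 at 10 nM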
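Test system: CHO-K1 APJ beta-arrestin complementation cell line | Compound: Single test compound dose, 20 µM final, 1% DMSO | Incubation: Compound 90 min 25 °C, reagent 1 h | Measured by: beta-gal luminescence | Read-out basis: APJ–arrestin association signal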
CCR6 antag: blocks CCL20-driven beta-arrestin recruitment at human CCR6; P51684; inhibition, % at 20 µM; CHO-K1 CCR6 PathHunter beta-arrestin, luminescence, CCL20-stimulated; 340,000 tested, 0.49% active;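 active = compounds whose inhibition of the agonist-driven luminescence signal at 20 µM reaches about 50%, limit read from the data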;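 note: cells stimulated with CCL20 at 14 nM final; plate controls were DMSO with CCL20 for no effect and DMSO without agonist for full effect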
CXCR6 block: inhibitors of human CXCR6 receptor. O00574. inhibition, % at 20 µM. 360,000 tested, 0.36% active. CHO-K1 PathHunter CXCR6 beta-arrestin, luminescence. AID 602244; in the data active = inhibition above about 34%, passing the limit was not always enough;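 note: antagonist mode with CXCL16 agonist at 10 nM final; 0% = 10 nM CXCL16 with DMSO and 100% = unstimulated wells without agonist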
B2AR ag: agonists of human beta-2 adrenergic receptor inducing internalization; response, % (test concentration not listed); Am2.2-beta2AR cells, FAP receptor internalization, flow cytometry; AID 504454; 340,000 tested, 0.43% active; P07550;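 active = response above a set limit, near 3 SD of response in nonfluorescent compounds, cut at about 42% in these data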
Target sequence (P07550 whole entry, looked up): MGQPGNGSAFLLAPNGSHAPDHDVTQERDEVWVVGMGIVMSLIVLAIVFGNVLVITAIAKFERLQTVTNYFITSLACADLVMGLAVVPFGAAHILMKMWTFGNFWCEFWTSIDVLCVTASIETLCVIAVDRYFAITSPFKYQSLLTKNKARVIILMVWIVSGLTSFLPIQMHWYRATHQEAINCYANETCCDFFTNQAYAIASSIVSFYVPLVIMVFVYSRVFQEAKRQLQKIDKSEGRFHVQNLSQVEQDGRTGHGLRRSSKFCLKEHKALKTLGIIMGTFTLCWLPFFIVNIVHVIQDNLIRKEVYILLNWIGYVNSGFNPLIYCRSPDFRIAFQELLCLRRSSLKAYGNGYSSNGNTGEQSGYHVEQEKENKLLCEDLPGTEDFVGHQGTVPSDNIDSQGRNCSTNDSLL
APJ antagonist: APJ receptor antagonism; AID 2521; inhibition, % at 20 µM; CHO-K1 APJ beta-arrestin complementation, luminescence; 330,000 tested, 0.32% active; P35414;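 active = inhibition above about 40% at 20 µM, limit read from the data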;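 note: cells challenged with 10 nM apelin-13 agonist together with compound; plate controls were apelin-13 plus DMSO wells for no effect and DMSO wells lacking apelin-13 for full effect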
EBI2 block: blocks human EBI2 receptor beta-arrestin signaling | P32249 | EBI2 beta-arrestin recruitment, luminescence, 7a,25-OHC stimulated | inhibition, % at 5 µM | 360,000 tested, 0.81% active; in the data active = inhibition above about 38%;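 note: enzyme fragment complementation signal reports receptor beta-arrestin coupling in cells; 0% = agonist plus DMSO wells and 100% = wells without agonist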
EBI2 antag conf: EBI2 (human) antagonism, single concentration confirmation | shares compounds with EBI2 block | EBI2 beta-arrestin luminescence, 7a,25-OHC antagonism | inhibition, % at 5 µM | 2,400 tested, 29% active | AID 651997;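 active = inhibition of at least 50%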
EBI2 agonist: counter-screen for EBI2 antagonists: EBI2 agonist activity | 2,400 tested, under 10 active | EBI2-expressing cells, agonist mode, luminescence, 60 min; 0% vehicle, 100% 7α,25-dihydroxycholesterol control | shares compounds with EBI2 block | activation, % at 5 µM;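 active = activation of at least 50%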
bGal cs: inhibits E. coli beta-galactosidase, counter-screen for EBI2 antagonists | inhibition, % at 5 µM | AID 652176 | purified beta-galactosidase, luminescent Galacton Star, 15 min | 2,400 tested, 1% active | shares compounds with EBI2 block;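 active = replicate-average signal at least 3 plate SD below neutral wells, shown as high inhibition, flagging enzyme-inhibiting false positives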;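 note: 0% = DMSO wells with enzyme and 100% = wells lacking enzyme; higher means stronger loss of beta-gal luminescence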
Active calls of the source: *. This is a sample that favours compounds with a hit; in the whole collection about 1.8% have one here.

What do the screens show for `O=C1C=C(c2cc3ccccc3s2)C[C@@H](c2ccc(F)cc2)C1`?
APJ agonist: -4.6; CCR6 antag: 8.6; CXCR6 block: -1.0; B2AR ag: 2.9; APJ antagonist: 11.2; EBI2 block: 52.7*; EBI2 antag conf: 44.5; EBI2 agonist: -1.2; bGal cs: -8.3

How did COc1ccc(-c2cc(C(=O)N3CCN(C(c4ccccc4)c4ccccc4)CC3)no2)cc1 do in these assays?
APJ agonist: -5.2; CCR6 antag: 12.7; CXCR6 block: 0.3; B2AR ag: 5.8; APJ antagonist: 0.3; EBI2 block: 90.8*; EBI2 antag conf: 76.3*; EBI2 agonist: 0.2; bGal cs: 9.1

What do the screens show for `O=C(NCC(c1cccs1)N1CCOCC1)c1ccc(OCc2ccccc2)cc1` (centres undefined)?
APJ agonist: -4.2; CCR6 antag: 7.7; CXCR6 block: 2.0; B2AR ag: -5.2; APJ antagonist: -3.7; EBI2 block: 4.9

What do the screens show for `Oc1ccc(Cl)cc1N=Cc1sc2ccccc2c1Cl`?
CCR6 antag: 2.9; CXCR6 block: -13.9; B2AR ag: 16.3; EBI2 block: -10.0

How did COc1cc(C=C2C(=O)c3ccccc3C2=O)cc(OC)c1OC do in these assays?
APJ agonist: -1.8; CCR6 antag: 7.3; CXCR6 block: 19.6; B2AR ag: 8.4; APJ antagonist: 16.7; EBI2 block: -9.7

How did O=C(COC(=O)CC1CCCC1)Nc1ccc(Cl)cc1 do in these assays?
APJ agonist: -2.7; CCR6 antag: 3.9; CXCR6 block: 8.3; B2AR ag: -2.7; APJ antagonist: 16.5; EBI2 block: 4.6

How did O=C(NCc1ccccc1)c1ccc(CN2CCC(Cc3ccccc3)CC2)cc1 do in these assays?
APJ agonist: -3.6; CCR6 antag: 8.1; CXCR6 block: 5.2; B2AR ag: 5.3; APJ antagonist: 1.4; EBI2 block: 49.6*; EBI2 antag conf: 18.6; EBI2 agonist: 0.1; bGal cs: 0.3

Results for O=C(/C=C/c1ccccc1)NC1CC2CCC1C2 (centres undefined) ?
APJ agonist: -2.6; CCR6 antag: 14.5; CXCR6 block: -3.4; B2AR ag: -8.0; APJ antagonist: -1.8; EBI2 block: 27.1

Results for CN(C)c1ccc(C(=O)C=Cc2ccc([N+](=O)[O-])cc2)cc1 ?
CXCR6 block: -7.1; EBI2 block: 52.7*; EBI2 antag conf: 26.9; EBI2 agonist: 0.1; bGal cs: -7.9

Results for O=C1OCC(CO)(CO)N=C1NNc1ccccc1[N+](=O)[O-] ?
APJ agonist: -4.6; CCR6 antag: 4.4; CXCR6 block: -3.9; B2AR ag: 1.7; APJ antagonist: -2.8; EBI2 block: 7.9

What do the screens show for `Cn1ccc2ccc(C3=CC(=O)C[C@H](c4ccc(F)cc4)C3)cc21`?
APJ agonist: -2.8; CCR6 antag: 5.9; CXCR6 block: 7.4; B2AR ag: 0.5; APJ antagonist: 27.3; EBI2 block: 55.2*; EBI2 antag conf: 47.8; EBI2 agonist: -1.1; bGal cs: -3.1

How did NC(=O)c1ccc(N=Nc2c(-c3ccccc3)[nH]n(-c3ccccc3)c2=O)cc1 do in these assays?
APJ agonist: -6.8; APJ antagonist: 37.2

What do the screens show for `O=C(CNc1cc(S(=O)(=O)N2CCOCC2)ccc1N1CCCC1)Nc1ccc(Cl)cc1`?
CCR6 antag: 9.3; CXCR6 block: 0.0; B2AR ag: -1.9; EBI2 block: 8.7

What do the screens show for `COCCNC(=O)C1CCCN(C(=O)c2cc(C)n(C(C)(C)C)n2)CC1` (centres undefined)?
CXCR6 block: -0.2; EBI2 block: -6.2

How did COc1ccc(/C=C/C(=O)c2ccc3c4c(cccc24)CC3)cc1 do in these assays?
APJ agonist: -0.4; CCR6 antag: 2.1; CXCR6 block: 3.4; B2AR ag: -6.7; APJ antagonist: -6.0; EBI2 block: 56.5*; EBI2 antag conf: 35.9; EBI2 agonist: 1.6; bGal cs: 4.5

What do the screens show for `CC(=O)Nc1ccc(SCC(=O)N2CCN(S(=O)(=O)c3ccccc3)CC2)cc1`?
APJ agonist: -4.5; CCR6 antag: 14.7; CXCR6 block: 3.4; B2AR ag: -1.9; APJ antagonist: -94.0; EBI2 block: 4.8

What do the screens show for `CCN(CC(=O)Nc1ccc(NC(C)=O)cc1)C(=O)c1oc2ccccc2c1C`?
APJ agonist: -4.9; CCR6 antag: 5.9; CXCR6 block: 8.5; B2AR ag: -10.5; APJ antagonist: 16.9; EBI2 block: -7.7

How did O=C(c1ccccc1)C1CCN(C(=O)c2ccc(Cl)cc2)CC1 do in these assays?
APJ agonist: -3.4; CCR6 antag: 10.3; CXCR6 block: -0.6; B2AR ag: -6.3; APJ antagonist: 4.0; EBI2 block: 86.4*; EBI2 antag conf: 72.5*; EBI2 agonist: 1.7; bGal cs: 5.4

Results for Cc1ccc(CNC(=O)C2CCN(S(=O)(=O)c3c(C)noc3/C=C/c3ccco3)CC2)cc1 ?
APJ agonist: -4.3; CCR6 antag: 15.9; CXCR6 block: 11.4; B2AR ag: 8.7; APJ antagonist: -1.8; EBI2 block: 65.2*; EBI2 antag conf: 48.7; EBI2 agonist: 2.3; bGal cs: 2.0

What do the screens show for `O=C(COc1ccccc1F)N1CCN(S(=O)(=O)/C=C/c2ccccc2)CC1`?
APJ agonist: -2.8; CCR6 antag: 3.2; CXCR6 block: -13.1; B2AR ag: -5.3; APJ antagonist: -5.4; EBI2 block: 54.5*; EBI2 antag conf: 26.6; EBI2 agonist: 1.1; bGal cs: 1.6

What do the screens show for `CC(C)N1C/C(=C/c2cccnc2)C(=O)/C(=C/c2cccnc2)C1`?
CCR6 antag: 24.1; CXCR6 block: -3.3; B2AR ag: 16.7; EBI2 block: -1.0

How did N#C/C(=N\Nc1ccccc1)C(N)=S do in these assays?
APJ agonist: -5.7; CCR6 antag: 14.8; CXCR6 block: 12.1; B2AR ag: -4.4; APJ antagonist: 22.1; EBI2 block: -14.5
